PMC2215654 (The Journal of General Physiology, 1984)
Read-outs that look alike come from different tables or passages of the source.

What was measured:
[1] = tested on: red cells (valinomycin-induced Rb+ exchange); experiment: 86Rb exchange with valinomycin, 0C; format: cell-based, human
How it was run: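 Human red cells washed in 150 mM NaCl, 2 mM KCl, 20 mM HEPES pH 7.4, then loaded 17 h at 37°C (50% hematocrit) with ~5 uCi/ml 86Rb in 5 mM adenosine/chloramphenicol buffer. Efflux ran at 0°C, 0.1% hematocrit, in 48 mM NaCl/112 mM KCl/5 mM HEPES pH 7.2 with 1.33% ethanol. Valinomycin was added last, with or without 10 uM DIDS. Timed samples were centrifuged to give the efflux rate constant.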

[2] = tested on: red cells (net chloride permeability); experiment: Net KCl flux with valinomycin into low chloride medium, 0C; format: cell-based, human
How it was run: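 Nystatin-treated high-Cl cells were washed in 150K, then 10K-Hi. Net K+ efflux was measured at 0°C, 0.1% hematocrit, in 10K-Hi with 1.33% ethanol, started by adding graded valinomycin, with or without 10 uM DIDS. K+ was read by flame photometry and taken as net KCl efflux. PK/PCl came from Goldman-equation fits, with PK linear in valinomycin and PK = 0.5 PRb.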

[3] = biological target: T1, human erythrocyte anion exchange protein (band 3) (Homo sapiens, UniProt P02730); format: cell-based; details: Table III mean
T1 sequence (P02730 1-911): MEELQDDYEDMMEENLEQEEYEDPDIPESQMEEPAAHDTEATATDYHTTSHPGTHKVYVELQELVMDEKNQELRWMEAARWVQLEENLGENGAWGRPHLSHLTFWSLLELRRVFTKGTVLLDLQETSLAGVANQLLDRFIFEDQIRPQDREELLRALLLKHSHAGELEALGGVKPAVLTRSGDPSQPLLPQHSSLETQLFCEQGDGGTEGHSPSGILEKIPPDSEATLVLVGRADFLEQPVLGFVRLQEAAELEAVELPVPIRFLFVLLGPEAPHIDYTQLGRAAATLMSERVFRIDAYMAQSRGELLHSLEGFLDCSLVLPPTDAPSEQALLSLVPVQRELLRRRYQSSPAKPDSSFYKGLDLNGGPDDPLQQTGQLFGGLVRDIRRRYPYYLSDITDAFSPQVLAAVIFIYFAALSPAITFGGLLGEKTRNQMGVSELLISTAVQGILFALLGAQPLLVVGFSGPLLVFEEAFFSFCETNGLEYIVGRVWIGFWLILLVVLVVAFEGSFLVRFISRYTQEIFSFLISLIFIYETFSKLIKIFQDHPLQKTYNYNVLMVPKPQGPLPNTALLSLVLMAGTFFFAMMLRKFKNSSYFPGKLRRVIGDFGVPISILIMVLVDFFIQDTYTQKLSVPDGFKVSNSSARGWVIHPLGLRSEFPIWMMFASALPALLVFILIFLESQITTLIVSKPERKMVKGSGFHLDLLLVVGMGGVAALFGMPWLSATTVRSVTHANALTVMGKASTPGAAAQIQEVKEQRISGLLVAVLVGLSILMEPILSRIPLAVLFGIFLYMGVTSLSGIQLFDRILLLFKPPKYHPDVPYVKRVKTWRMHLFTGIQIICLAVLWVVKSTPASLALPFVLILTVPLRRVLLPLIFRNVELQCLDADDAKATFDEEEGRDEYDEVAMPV
How it was run: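 Washed cells in 60K-Hi (pH 7.2) were pretreated 45 min at 37°C, 10% hematocrit, with 2.5 uM (low pH) or 5 uM (high pH) H2DIDS. They were albumin-washed, nystatin-treated (75 ug/ml, 10 min each in 60K-Hi then 60K-Lo, 0°C) and washed into 60K-Lo at pH 7.2 or 9.0. 36Cl efflux with graded H2DIDS and Cl ratios were measured at 0°C in those media. ID50 came from Dixon-plot x-intercepts.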

[4] = biological target: T1, human erythrocyte anion exchange protein (band 3); experiment: H2DIDS inhibition of chloride exchange in resealed ghosts with Cli < Clo, 0C; format: cell-based
How it was run: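 Washed cells were lysed at 0°C in 3.5 mM acetic acid, 4 mM MgSO4, 1 mM EGTA. Tris/KCl/sodium citrate was added for 10 or 60 mM internal Cl; after 10 min at 0°C, ghosts were resealed 45 min at 37°C. They were washed in 60 mM NaCl, 60 mM Na citrate, 5 mM HEPES, 5 mM glucose, MgSO4, pH 7.2. 36Cl efflux with graded H2DIDS was measured at 0°C; ID50 came from Dixon-plot x-intercepts.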

With O=S(=O)(O)c1cc(N=C=S)ccc1C=Cc1ccc(N=C=S)cc1S(=O)(=O)O [DIDS, 4,4'-diisothiocyano-stilbene-2,2'-disulfonic acid] the “effect on Rb+ exchange” value ([1]; DIDS 10 uM, valinomycin-induced Rb+ exchange) was “no significant effect”, the PRb ([1]; Fig. 7, 10 uM valinomycin with 10 uM DIDS present) was 0.09216 mmol/kg Hb - min - mM and the “plateau net KCl efflux” value ([2]; in the presence of 10 uM DIDS, high valinomycin concentrations) was “greatly reduced”.
O=S(=O)(O)c1cc(N=C=S)ccc1CCc1ccc(N=C=S)cc1S(=O)(=O)O [H2DIDS, 4,4'-diisothiocyano-1,2-diphenylethane-2,2'-disulfonic acid] was tested, and the “ID50* (no chloride gradient), mean” value ([3]; extracellular Cl 60 mM, intracellular Cl ~60 mM, 0C) was 0.24 AM, the “ID50 (chloride gradient induced by increasing pH), mean” value ([3]; intracellular Cl averaged 14.4 mM, mean Clo/Cli 4.66, 0C) was 0.47 AM and the “ID50/ID50*, mean” value ([3]; mean Clo/Cli 4.66) was 2.00. For the same compound, the “ID50* (no chloride gradient), mean” value ([4]; Table II mean, extracellular Cl 60 mM, intracellular Cl ~60 mM, 0C) was 0.15 AM, the “ID50 (with chloride gradient Clo > Cli), mean” value ([4]; Table II mean, intracellular Cl averaged 27.8 mM, mean Clo/Cli 2.35, 0C) was 0.21 AM and the “ID50/ID50*, mean” value ([4]; Table II mean, mean Clo/Cli 2.35) was 1.41. For the same compound, the “increase in ID50 caused by high pH” value ([4]; pH 9.0 versus pH 7.2, chloride ratio nearly invariant with pH) was 30%.
For CC(C)[C@@H]1NC(=O)[C@H](C)OC(=O)[C@@H](C(C)C)NC(=O)[C@@H](C(C)C)OC(=O)[C@H](C(C)C)NC(=O)[C@H](C)OC(=O)[C@@H](C(C)C)NC(=O)[C@@H](C(C)C)OC(=O)[C@H](C(C)C)NC(=O)[C@H](C)OC(=O)[C@@H](C(C)C)NC(=O)[C@@H](C(C)C)OC1=O [valinomycin], the PRb ([1]; Fig. 7, control cells, 10 uM valinomycin) was 0.09134 mmol/kg Hb - min - mM, the PK/PCl ratio ([2]; 10 uM valinomycin, 10K-Hi medium, assuming PK = 0.5 PRb) was 33 and the PK/PCl ratio ([2]; valinomycin, other experiments, medium with 150 mM NaCl and 10 mM KCl) was > 20.
